Data taken from ChEMBL document CHEMBL1136016, “Synthesis, biological activity, and molecular modeling investigation of new pyrazolo[4,3-e]-1,2,4-triazolo[1,5-c]pyrimidine derivatives as human A(3) adenosine receptor antagonists” (J Med Chem, 2002).

How the values were obtained:
[1] = molecular target: Adenosine receptors; A1 & A3 (Homo sapiens) (UniProt P30542+P0DMS8); assay: Selectivity ratio (hA1/hA3); type: protein assay
[2] = molecular target: T1, Adenosine receptor A2b (Homo sapiens, UniProt P29275); assay: Displacement of [3H]DPCPX from human Adenosine A2B receptor expressed in HEK293 cells; range 162-237; type: cell-based
T1 sequence (P29275 whole entry): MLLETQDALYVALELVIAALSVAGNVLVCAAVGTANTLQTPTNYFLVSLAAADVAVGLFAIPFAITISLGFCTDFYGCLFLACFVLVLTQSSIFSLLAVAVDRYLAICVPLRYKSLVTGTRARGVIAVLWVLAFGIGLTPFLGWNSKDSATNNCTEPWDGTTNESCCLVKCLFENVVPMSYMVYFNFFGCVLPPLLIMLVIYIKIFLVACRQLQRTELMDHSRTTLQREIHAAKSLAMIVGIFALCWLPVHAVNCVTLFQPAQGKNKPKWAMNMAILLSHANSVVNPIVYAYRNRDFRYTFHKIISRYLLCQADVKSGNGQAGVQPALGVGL
How it was run: (§1)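 Membranes from HEK-293 cells with human recombinant A2B receptor. Incubation 60 min at 25 °C in 50 mM Tris HCl, 10 mM MgCl2, 1 mM EDTA, 0.1 mM benzamidine, pH 7.4, with 2 IU/mL adenosine deaminase and 40 nM [3H]DPCPX. At least six to eight test concentrations. Nonspecific binding defined with NECA. n = 3-6.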

[3] = molecular target: Adenosine receptors; A2b & A3 (Homo sapiens) (UniProt P29275+P0DMS8); assay: Selectivity ratio (h2B/hA3); type: protein assay
[4] = molecular target: T2, Adenosine receptor A3 (Homo sapiens, UniProt P0DMS8); assay: biochemical
T2 sequence (P0DMS8 whole entry): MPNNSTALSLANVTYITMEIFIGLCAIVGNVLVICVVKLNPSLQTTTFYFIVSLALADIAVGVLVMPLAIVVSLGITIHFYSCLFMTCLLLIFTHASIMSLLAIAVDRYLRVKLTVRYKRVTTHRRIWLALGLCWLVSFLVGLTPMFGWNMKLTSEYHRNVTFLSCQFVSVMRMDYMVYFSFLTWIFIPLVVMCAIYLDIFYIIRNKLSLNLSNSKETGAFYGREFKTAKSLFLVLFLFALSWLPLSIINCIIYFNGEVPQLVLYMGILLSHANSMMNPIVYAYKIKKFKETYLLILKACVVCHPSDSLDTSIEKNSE

[5] = molecular target: T3, Adenosine receptor A2a (Homo sapiens, UniProt P29274); assay: Displacement of [3H]SCH-58261 from human Adenosine A2A receptor expressed in HEK293 cells; range 108-163; type: cell-based
[6] = molecular target: T4, Adenosine receptor A1 (Homo sapiens, UniProt P30542); assay: Displacement of [3H]DPCPX from human Adenosine A1 receptor expressed in CHO cells; range 216-412; type: cell-based
T4 sequence (P30542 whole entry): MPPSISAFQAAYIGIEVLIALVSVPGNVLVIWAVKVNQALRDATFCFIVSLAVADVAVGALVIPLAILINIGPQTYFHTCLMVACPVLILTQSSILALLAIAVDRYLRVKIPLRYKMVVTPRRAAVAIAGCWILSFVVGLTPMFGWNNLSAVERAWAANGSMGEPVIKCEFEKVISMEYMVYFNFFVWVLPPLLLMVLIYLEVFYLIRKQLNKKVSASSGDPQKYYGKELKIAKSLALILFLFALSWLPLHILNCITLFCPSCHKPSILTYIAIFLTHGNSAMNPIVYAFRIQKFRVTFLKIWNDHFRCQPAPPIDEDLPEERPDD
How it was run: (§2)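 Human recombinant A1 receptor in CHO cell membranes, resuspended in 50 mM Tris HCl pH 7.4. Displacement run 120 min at 25 °C with 1 nM [3H]DPCPX, 50 µg protein per assay, and at least six to eight test concentrations. Nonspecific binding defined with CHA. Bound and free separated on glass-fiber filters; filter radioactivity counted. n = 3-6.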

[7] = molecular target: T4, Adenosine receptor A1; assay: Displacement of [3H]DPCPX from human Adenosine A1 receptor expressed in CHO cells; range 598-838; type: cell-based
[8] = molecular target: T1, Adenosine receptor A2b; assay: Displacement of [3H]DPCPX from human Adenosine A2B receptor expressed in HEK293 cells; range 26-45; type: cell-based; how it was run: as §1
[9] = molecular target: T2, Adenosine receptor A3; assay: biochemical; remark: listed apart in the source
[10] = molecular target: T3, Adenosine receptor A2a; assay: Displacement of [3H]SCH-58261 from human Adenosine A2A receptor expressed in HEK293 cells; range 402-608; type: cell-based
[11] = molecular target: T2, Adenosine receptor A3; assay: Displacement of [3H]MRE3008-F20 from human Adenosine A3 receptor expressed in HEK cells; range 2.7-3.4; type: cell-based, HEK293
[12] = molecular target: T3, Adenosine receptor A2a; assay: Displacement of [3H]SCH-58261 from human Adenosine A2A receptor expressed in HEK293 cells; range 300-414; type: cell-based
[13] = molecular target: T1, Adenosine receptor A2b; assay: Displacement of [3H]DPCPX from human Adenosine A2B receptor expressed in HEK293 cells; range 32-51; type: cell-based; how it was run: as §1
[14] = molecular target: T4, Adenosine receptor A1; assay: Displacement of [3H]DPCPX from human Adenosine A1 receptor expressed in CHO cells; range 453-609; type: cell-based; how it was run: as §2
[15] = molecular target: T4, Adenosine receptor A1; assay: Displacement of [3H]DPCPX from human Adenosine A1 receptor expressed in CHO cells; range 358-468; type: cell-based
[16] = molecular target: T3, Adenosine receptor A2a; assay: Displacement of [3H]SCH-58261 from human Adenosine A2A receptor expressed in HEK293 cells; range 102-215; type: cell-based
[17] = molecular target: T1, Adenosine receptor A2b; assay: Displacement of [3H]DPCPX from human Adenosine A2B receptor expressed in HEK293 cells; range 43-58; type: cell-based
How it was run: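 HEK-293 membranes expressing the human receptor were incubated 60 min at 25 °C. Six to eight test concentrations were used. Nonspecific binding was set with NECA. n = 3-6.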

[18] = molecular target: T2, Adenosine receptor A3; assay: Displacement of [3H]MRE3008-F20 from human Adenosine A3 receptor expressed in HEK cells; range 0.12-0.37; type: cell-based, HEK293
[19] = molecular target: T1, Adenosine receptor A2b; assay: Displacement of [3H]DPCPX from human Adenosine A2B receptor expressed in HEK293 cells; range 183-278; type: cell-based; how it was run: as §1
[20] = molecular target: T2, Adenosine receptor A3; assay: Displacement of [3H]MRE3008-F20 from human Adenosine A3 receptor expressed in HEK cells; range 0.28-0.41; type: cell-based, HEK293
[21] = molecular target: T3, Adenosine receptor A2a; assay: Displacement of [3H]SCH-58261 from human Adenosine A2A receptor expressed in HEK293 cells; range 103-140; type: cell-based
[22] = molecular target: T2, Adenosine receptor A3; assay: Inhibition of IB-MECA agonist-mediated cAMP production in CHO cell membranes expressing human Adenosine A3 receptor; range 2.0-4.3; type: functional, cell-based
[23] = molecular target: T4, Adenosine receptor A1; assay: Displacement of [3H]DPCPX from human Adenosine A1 receptor expressed in CHO cells; range 262-814; type: cell-based; details: in the assay text read “range 602-814” for “range 262-814”; how it was run: as §2
[24] = molecular target: T2, Adenosine receptor A3; assay: Displacement of [3H]MRE3008-F20 from human Adenosine A3 receptor expressed in HEK cells; range 31-50; type: cell-based, HEK293
[25] = molecular target: T3, Adenosine receptor A2a; assay: Displacement of [3H]SCH-58261 from human Adenosine A2A receptor expressed in HEK293 cells; range 199-311; type: cell-based
[26] = molecular target: T4, Adenosine receptor A1; assay: Displacement of [3H]DPCPX from human Adenosine A1 receptor expressed in CHO cells; type: cell-based; how it was run: as §2
[27] = molecular target: T1, Adenosine receptor A2b; assay: Displacement of [3H]DPCPX binding at human Adenosine A2B receptor expressed in HEK293 cells; type: cell-based; how it was run: as §1

T3 sequence (P29274 whole entry): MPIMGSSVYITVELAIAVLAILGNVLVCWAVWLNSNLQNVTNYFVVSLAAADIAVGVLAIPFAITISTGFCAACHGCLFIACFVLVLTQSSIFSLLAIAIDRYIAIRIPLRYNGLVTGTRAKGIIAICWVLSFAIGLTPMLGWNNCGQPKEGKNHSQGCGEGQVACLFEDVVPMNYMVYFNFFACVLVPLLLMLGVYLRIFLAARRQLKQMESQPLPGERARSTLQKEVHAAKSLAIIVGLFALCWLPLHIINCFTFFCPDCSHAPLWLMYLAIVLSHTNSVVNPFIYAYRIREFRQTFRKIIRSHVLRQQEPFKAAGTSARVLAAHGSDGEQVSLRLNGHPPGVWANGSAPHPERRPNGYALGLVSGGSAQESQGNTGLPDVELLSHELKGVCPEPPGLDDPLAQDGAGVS

CCn1cc2c(nc(NC(=O)Nc3ccccc3OC)n3nc(-c4ccco4)nc23)n1
Ratio [1]: 536 | Ki [2]: 196 nM | Ratio [3]: 350 | Ki [4]: 0.56 nM | Ki [5]: 133 nM | Ki [6]: 300 nM

CCCCn1cc2c(nc(NC(=O)Nc3ccc(Cl)c(Cl)c3)n3nc(-c4ccco4)nc23)n1
Ratio [1]: 191 | Ki [7]: 708 nM | Ratio [3]: 9.19 | Ki [8]: 34 nM | Ki [9]: 3.7 nM | Ki [10]: 495 nM

CCn1cc2c(nc(NC(=O)Nc3ccc(Cl)c(Cl)c3)n3nc(-c4ccco4)nc23)n1
Ratio [1]: 175 | Ratio [3]: 13 | Ki [11]: 3 nM | Ki [12]: 352 nM | Ki [13]: 40 nM | Ki [14]: 526 nM

CCCCn1cc2c(nc(NC(=O)Nc3ccccc3)n3nc(-c4ccco4)nc23)n1
Ratio [1]: 1950 | Ratio [3]: 238 | Ki [15]: 409 nM | Ki [16]: 148 nM | Ki [17]: 50 nM | Ki [18]: 0.21 nM

Cn1cc2c(nc(NC(=O)Nc3ccc(F)cc3)n3nc(-c4ccco4)nc23)n1
Ratio [1]: 2060 | Ratio [3]: 665 | Ki [19]: 226 nM | Ki [20]: 0.34 nM | Ki [21]: 120 nM | IC50 [22]: 3 nM | Ki [23]: 700 nM

CCn1cc2c(nc(NC(=O)Nc3ccc(S(=O)(=O)O)cc3)n3nc(-c4ccco4)nc23)n1
Ratio [1]: > 250 | Ratio [3]: > 250 | Ki [24]: 40 nM | Ki [25]: 249 nM | Ki [26]: > 10000 nM | Ki [27]: > 10000 nM
